Screens (PubChem BioAssay)
Sampled rows, rich in hits. Any-hit rate of the full collection: about 1.1%.
CAL PDZ FP-1: blocks peptide binding to the human CAL PDZ domain; Q9HD26; purified CAL PDZ, TMR-peptide fluorescence polarization, 1 h; inhibition, % at 24.9 µM; actives 0.92% (n = 300,000);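 active means mean inhibition of at least 30% with at least half of replicates also reaching 30%; inconclusive means no clear call, values can overlap the other calls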;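 further: 0% = DMSO neutral control and 100% = excess unlabeled competitor peptide PRC23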
Rin1 Abl inh: human Rin1-Abl interaction inhibition | TR-FRET Rin1/Abl binding, biochemical | inhibition, % at 7.35 µM | actives 0.4% (n = 360,000) | AID 588664; in the data active means inhibition above about 5%, passing the limit was not always enough
ERp5 inh: ERp5 (human) disulfide isomerase inhibition | actives 0.05% (n = 350,000) | inhibition, % at 9.99 µM | ERp5 insulin aggregation, absorbance 650 nm, 90 min;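 active means mean replicate inhibition above about 25%, with every replicate also reaching it, limit read from the data, passing the limit was not always enough; inconclusive means only one of those two criteria met; inactive means neither criterion met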
ERAP1 inh: blocks human ERAP1 aminopeptidase activity | Q9NZ08 | recombinant ERAP1, Leu-AMC fluorescence, 60 min | inhibition, % at 10.7 µM | actives 0.15% (n = 340,000) | AID 652197;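 active means mean replicate inhibition of at least 30%, or all replicates individually reaching that 30% level; inactive means mean below 30% and not every replicate reaching it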;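 further: 0% = neutral control wells and 100% = L-leucinethiol positive control wells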
CAL PDZ FP-2: inhibitors of human CAL PDZ peptide binding; Q9HD26; purified CAL PDZ, TMR-peptide fluorescence polarization, 1 h; inhibition, % at 20 µM; actives 0.02% (n = 330,000);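 active means highest replicate inhibition of at least 40%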;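 further: plate controls were DMSO neutral control wells for no effect and unlabeled competitor peptide control wells for full effect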
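material = purified tagged CAL PDZ domain construct (CerCALP) | compound dosing = 20 µM, one dose | times = 1 h at RT | measured by = fluorescence polarization from S- and P-plane intensities, G-factor corrected | read-out = inhibition from polarization loss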
PDI turbidity: PDI (human) enzyme inhibition | P07237 | PDI insulin aggregation turbidity, A650, 90 min | inhibition, % at 10 µM | actives 0.052% (n = 350,000) | AID 588391;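 active means mean inhibition across replicates of 30% or more, whatever share of single replicates reach that level; inconclusive means mean inhibition below 30% while every single replicate reaches 30%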
Target sequence (P07237 whole entry, looked up): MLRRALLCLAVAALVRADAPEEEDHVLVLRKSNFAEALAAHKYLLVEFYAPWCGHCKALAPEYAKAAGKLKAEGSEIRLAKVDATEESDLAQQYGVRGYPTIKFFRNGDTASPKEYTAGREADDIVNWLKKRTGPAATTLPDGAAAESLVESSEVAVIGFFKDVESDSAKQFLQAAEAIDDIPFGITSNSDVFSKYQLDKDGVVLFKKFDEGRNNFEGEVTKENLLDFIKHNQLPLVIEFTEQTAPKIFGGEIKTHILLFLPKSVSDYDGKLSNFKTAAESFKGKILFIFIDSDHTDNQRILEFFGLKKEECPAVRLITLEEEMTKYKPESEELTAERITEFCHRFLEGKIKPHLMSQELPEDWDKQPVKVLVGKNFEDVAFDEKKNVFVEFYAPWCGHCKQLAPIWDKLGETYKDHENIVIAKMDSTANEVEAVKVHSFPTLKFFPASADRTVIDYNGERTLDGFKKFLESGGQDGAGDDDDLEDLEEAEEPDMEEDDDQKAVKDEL
Rin1 Abl conf: confirmation of inhibitors of human Rin1-Abl interaction; shares compounds with Rin1 Abl inh; TR-FRET Rin1-Abl binding, purified proteins; inhibition, % at 7.35 µM; actives 49% (n = 1,300)
GFP quench-1: counter-screen for Rin1-Abl inhibitors: GFP fluorescence quenchers | shares compounds with Rin1 Abl inh | inhibitors/quenchers counterscreen | inhibition, % at 6.75 µM | actives 8.5% (n = 1,300) | AID 602125;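 further: ABL1-eGFP fusion protein alone without its partner RIN1-SBP; 0% = protein with vehicle and 100% = wells lacking protein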
GFP quench DR: counter-screen for Rin1-Abl inhibitors: GFP quenchers, dose response. 230 tested, under 10 active. shares compounds with Rin1 Abl inh. IC50, µM. AID 602182. GFP fluorescence interference/quenching counterscreen; call rule not given here;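 further: ABL1-eGFP fusion protein alone without its RIN1 binding partner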
GFP quench-2: quenches GFP fluorescence in Rin1-Abl counterscreen | GFP fluorescence quenching counterscreen, biochemical | shares compounds with Rin1 Abl inh | 25 tested, under 10 active | IC50, µM; call rule not given here
* marks the source's active call; other numbers are inactive results; ? = inconclusive; . = not tested or not shown. Unless noted, no stated cut-off is given here; in the data, active means inhibition above about 6.5%; inactive means the rest.

SMILES	CAL PDZ FP-1	Rin1 Abl inh	ERp5 inh	ERAP1 inh	CAL PDZ FP-2	PDI turbidity	Rin1 Abl conf	GFP quench-1	others
COc1ccc(NC(=O)CSc2nc(N)cc(=O)[nH]2)cc1S(=O)(=O)N1CCCCC1	11	11*	15	3	-2	1	7.7*	0
Cc1ccc(-n2c(SCC(N)=O)nnc2-c2cccnc2)c(C)c1	2	2	.	.	-2	2	.	.
Cc1nc(Nc2cccc(O)c2)c2c3c(sc2n1)CCC3	-3	46*	6	.	-1	9	45*	-1	GFP quench DR=>68
COC(C(=O)C(O)C(C)O)C1Cc2cc3cc(OC4CC(OC5CC(O)C(O)C(C)O5)C(O)C(C)O4)c(C)c(O)c3c(O)c2C(=O)C1OC1CC(OC2CC(OC3CC(O)C(OC)C(C)O3)C(O)C(C)O2)C(O)C(C)O1 (centres undefined)	10	13*	-8	-3	-1	0	0	-1
NC(=O)C1CCN(CC(=O)Nc2ccccc2Sc2ccc(Cl)cc2)CC1	-3	-1	-3	-1	-2	11	.	.
COc1cccc(CSc2nnc(CSc3nc4nc(C)cc(C)n4n3)s2)c1	-5	28*	-2	-1	-2	-2	39*	0	GFP quench DR=>68;GFP quench-2=>68
CN(C(=O)c1ccc(NC(=O)Cc2cccc(NC(=O)C3CCN(C(=O)C4CCCC4)CC3)c2)cc1)C1CC1	-11	20*	-1	-7	0	8	28*	0	GFP quench DR=>68
COc1ccc(CCNc2nc(-c3ccncc3)cs2)cc1OC	.	1	0	.	0	6	.	.
CC(Sc1nccn1C)C(=O)Nc1ccc(C(N)=O)cc1 (centres undefined)	-1	10*	-3	0	-2	-9	-2	0
C[C@@H]1CN([C@H](C)CO)S(=O)(=O)c2ccc(-c3cccc(F)c3)cc2O[C@H]1CN(C)C	.	.	5	-2	.	.	.	.
COC(=O)C[C@H]1C[C@@H]2c3cc(NS(=O)(=O)c4ccc(F)cc4)ccc3O[C@@H]2[C@H](CO)O1	.	.	0	5	.	.	.	.
CCCC(=O)Nc1ccc2c(c1)C(=O)N(C)C[C@H](OC)[C@H](C)CN(C(=O)c1ccccc1F)[C@H](C)CO2	.	.	-4	-2	.	.	.	.
COC(=O)C1C(O)=C(C=NCc2ccccc2)C(=O)CC1(C)C (centres undefined)	1	5	.	.	0	0	.	.
CC1CCCCN1S(=O)(=O)c1ccc(C(=O)Nc2nnc(C3=COCCO3)o2)cc1 (centres undefined)	2	7.8*	-3	1	-2	-5	1	-1
OC[C@@H]1CN(Cc2ccc(Cl)cc2)C[C@H](n2cnc3c(NC4CC4)ncnc32)O1	.	17*	1	-3	.	10	20*	-4	GFP quench DR=>68
O=C(Nc1ccc(Cl)cc1)NC1CCCC1Cc1ccco1 (centres undefined)	-4	8.4*	.	.	-2	-6	-2	3
CCOc1cc(/C=C2/C(=O)N(c3ccccc3)N=C2C)ccc1OC(=O)c1ccco1	6	19*	.	.	-1	11	-4	-4
CCN(C(=O)Cc1ccc(NC2=NC3CS(=O)(=O)CC3S2)cc1)c1ccccc1 (centres undefined)	.	15*	7	7	0	-1	11*	-1
CCCCC(=O)Nc1ccc(C(=O)N2CCCC(C(=O)OCC)C2)cc1 (centres undefined)	.	7.3*	.	.	0	-6	2	1
COc1ccc(CN(C)C[C@@H]2Oc3ccc(NC(=O)CCN4CCOCC4)cc3C(=O)N([C@@H](C)CO)C[C@@H]2C)cc1	.	.	12	-1	.	.	.	.
COc1ccc(S(=O)(=O)N2CCCCCC2)cc1C(=O)OCC(=O)NC(N)=O	-4	-1	.	.	-1	-11	.	.
O=c1cc(-c2ccc(O)c(O)c2)oc2c(C3O[C@H](CO)[C@@H](O)[C@H](O)[C@H]3O)c(O)cc(O)c12 (some centres undefined)	-2	22*	-1	8	1	4	37*	14*
COc1ccccc1CNc1ccc2nnc(CCNC(=O)c3ccc(C)cc3)n2n1	-5	-3	-2	6	-2	-2	.	.
Oc1ccc(CN2CCc3ccccc3C2)c2cccnc12	-1	28*	.	.	-1	-7	7.6*	1
CC(C)(C)c1nc(Sc2ccc([N+](=O)[O-])cn2)n[nH]1	-1	-1	6	.	0	7	.	.
SMILES	CAL PDZ FP-1	Rin1 Abl inh	ERp5 inh	ERAP1 inh	CAL PDZ FP-2	PDI turbidity	Rin1 Abl conf	GFP quench-1	others
Cc1c(C(=O)NCC(c2ccco2)N(C)C)oc2c(Cl)cccc12 (centres undefined)	-9	39*	-4	4	-4	-4	47*	0	GFP quench DR=>68;GFP quench-2=>68
COc1ccc2cnn(CCOc3ccccc3)c(=O)c2c1OC	-2	14*	.	.	.	5	-1	1
CCCCCCCC[n+]1c(C)n(-c2ccccc2)c2ccc(NC(C)=O)cc21	1	5.0*	1	3	0	5	6.7*	0
CC(=O)c1ccc(N(C(=O)c2csnn2)C(C(=O)NC2CCCC2)c2ccccc2)cc1 (centres undefined)	-2	11*	4	2	0	-11	2	0
O=Cc1cc(N=Nc2ccc(S(=O)(=O)O)cc2)ccc1O	-5	0	-1	10	0	2	.	.
CN1C(=O)c2cc(NS(C)(=O)=O)ccc2OC[C@H]2O[C@H](CC(=O)NC3CCCCC3)CC[C@@H]21	.	.	-3	-3	.	.	.	.
COc1ccc(OC)c(CCNC(=O)c2ccc(NC3=NC4CS(=O)(=O)CC4S3)cc2)c1 (centres undefined)	.	12*	5	5	0	.	13*	0
O=C(Cc1ccc(NC(=O)C2CCN(C(=O)c3ccccc3)CC2)cc1)Nc1ccc(C(=O)N2CCOCC2)cc1	5	36*	-12	-5	-2	-3	37*	0	GFP quench DR=>68;GFP quench-2=>68
C[C@@H]1CN([C@@H](C)CO)C(=O)c2cc(NS(=O)(=O)c3ccccc3)ccc2O[C@@H](C)CCCCO[C@@H]1CN(C)S(=O)(=O)c1ccc(F)cc1	.	.	-2	5	.	.	.	.
Cc1nnc(SCc2nc3ccccc3[nH]2)s1	1	18*	.	.	0	-3	29*	-1	GFP quench DR=>68
NC(=O)COC(=O)CCCSc1nc2ccccc2s1	-2	11*	25	4	0	1	11*	1
